Test results published in ChEMBL document CHEMBL3792373, “Anti-methicillin resistant Staphylococcus aureus activity, synergism with oxacillin and molecular docking studies of metronidazole-triazole hybrids” (Eur J Med Chem, 2016).
Values after ≈ are worked out from the molar mass of the structure shown.

Assays:
Assay type in all cases: functional
Staphylococcus aureus [1] = experiment: Antimicrobial activity against methicillin-resistant Staphylococcus aureus isolate 3a after 24 hrs by agar plate dilution method in presence of oxacillin (1:1)
Procedure, shortened: (§1)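 Test compound and oxacillin mixed 1:1, each at 32 µg/mL in the mixture, then serially diluted into agar plates. Clinical MRSA isolates at McFarland 0.5 in water were spotted onto the plates and incubated 24 h at 37 °C. Growth was read as white spots. NCTC 6571 S. aureus served as the dilution-series control.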

Staphylococcus aureus [2] = experiment: Antimicrobial activity against methicillin-resistant Staphylococcus aureus isolate 15a after 24 hrs by agar plate dilution method in presence of oxacillin (1:1); procedure, shortened: as §1
Staphylococcus aureus [3] = experiment: Antimicrobial activity against methicillin-resistant Staphylococcus aureus isolate 5a after 24 hrs by agar plate dilution method
Procedure, shortened: (§2)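 Clinical MRSA isolates, from axilla/nasal swabs and identified by mannitol salt agar, Gram stain and coagulase test. […] Inoculum adjusted to McFarland 0.5 in water. Plates incubated 24 h at 37 °C and scored for growth spots. Dilution series quality-controlled with S. aureus NCTC 6571. Combination lines used a 1:1 mixture with oxacillin.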

Staphylococcus aureus [4] = experiment: Antimicrobial activity against methicillin-resistant Staphylococcus aureus isolate 12a after 24 hrs by agar plate dilution method
Procedure, shortened: (§3)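 Clinical MRSA isolates from axilla/nasal swabs, identified by mannitol salt agar, Gram stain and coagulase test. Agar plate dilution with compound series 0.03–128 µg/mL. Inoculum suspended in water to McFarland 0.5. Incubation 24 h at 37 °C. MIC read as the lowest level without white growth spots. Dilution series quality-controlled with S. aureus NCTC 6571.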

Staphylococcus aureus [5] = experiment: Antimicrobial activity against methicillin-resistant Staphylococcus aureus isolate 8a after 24 hrs by agar plate dilution method in presence of oxacillin (1:1); procedure, shortened: as §2
Staphylococcus aureus [6] = experiment: Bactericidal activity against methicillin-resistant Staphylococcus aureus isolate 1a assessed as reduction in colony counts at 32 ug/ml after 16 hrs by pour plate method in presence of oxacillin (1:1) (reference value: 12.50 +/- 0.291 log10CFU/ml)
Staphylococcus aureus [7] = experiment: Bactericidal activity against methicillin-resistant Staphylococcus aureus isolate 1a assessed as reduction in colony counts at 32 ug/ml after 24 hrs by pour plate method in presence of oxacillin (1:1) (reference value: 12.64 +/- 0.224 log10CFU/ml)
Staphylococcus aureus [8] = experiment: Antimicrobial activity against methicillin-resistant Staphylococcus aureus isolate 14a after 24 hrs by agar plate dilution method in presence of oxacillin (1:1); procedure, shortened: as §1
Staphylococcus aureus [9] = experiment: Antimicrobial activity against methicillin-resistant Staphylococcus aureus isolate 24a after 24 hrs by agar plate dilution method in presence of oxacillin (1:1); procedure, shortened: as §1
Staphylococcus aureus [10] = experiment: Antimicrobial activity against methicillin-resistant Staphylococcus aureus isolate 3a after 24 hrs by agar plate dilution method; procedure, shortened: as §3
Staphylococcus aureus [11] = experiment: Antimicrobial activity against methicillin-resistant Staphylococcus aureus isolate 1a after 24 hrs by agar plate dilution method in presence of oxacillin (1:1); procedure, shortened: as §1
Staphylococcus aureus [12] = experiment: Antimicrobial activity against methicillin-resistant Staphylococcus aureus isolate 4a after 24 hrs by agar plate dilution method; procedure, shortened: as §3
Staphylococcus aureus [13] = experiment: Antimicrobial activity against methicillin-resistant Staphylococcus aureus isolate 21a after 24 hrs by agar plate dilution method; procedure, shortened: as §3
Staphylococcus aureus [14] = experiment: Antimicrobial activity against methicillin-resistant Staphylococcus aureus isolate 15a after 24 hrs by agar plate dilution method; procedure, shortened: as §3
Staphylococcus aureus [15] = experiment: Bactericidal activity against methicillin-resistant Staphylococcus aureus isolate 1a assessed as reduction in colony counts at 32 ug/ml after 16 hrs by pour plate method (reference value: 12.50 +/- 0.291 log10CFU/ml)
Staphylococcus aureus [16] = experiment: Bactericidal activity against methicillin-resistant Staphylococcus aureus isolate 1a assessed as reduction in colony counts at 32 ug/ml after 8 hrs by pour plate method (reference value: 8.30 +/- 0.442 log10CFU/ml)
Staphylococcus aureus [17] = experiment: Antimicrobial activity against methicillin-resistant Staphylococcus aureus isolate 13a after 24 hrs by agar plate dilution method; procedure, shortened: as §3
Staphylococcus aureus [18] = experiment: Antimicrobial activity against methicillin-resistant Staphylococcus aureus isolate 20a after 24 hrs by agar plate dilution method in presence of oxacillin (1:1); procedure, shortened: as §1
Staphylococcus aureus [19] = experiment: Bactericidal activity against methicillin-resistant Staphylococcus aureus isolate 1a assessed as reduction in colony counts at 32 ug/ml after 4 hrs by pour plate method (reference value: 6.14 +/- 0.456 log10CFU/ml)
Staphylococcus aureus [20] = experiment: Antimicrobial activity against methicillin-resistant Staphylococcus aureus isolate 17a after 24 hrs by agar plate dilution method in presence of oxacillin (1:1); procedure, shortened: as §1
Staphylococcus aureus [21] = experiment: Antimicrobial activity against methicillin-resistant Staphylococcus aureus isolate 8a after 24 hrs by agar plate dilution method; procedure, shortened: as §2
Staphylococcus aureus [22] = experiment: Antimicrobial activity against methicillin-resistant Staphylococcus aureus isolate 20a after 24 hrs by agar plate dilution method; procedure, shortened: as §3
Staphylococcus aureus [23] = experiment: Antimicrobial activity against methicillin-resistant Staphylococcus aureus isolate 2a after 24 hrs by agar plate dilution method in presence of oxacillin (1:1); procedure, shortened: as §1
Staphylococcus aureus [24] = experiment: Antimicrobial activity against methicillin-resistant Staphylococcus aureus isolate 7a after 24 hrs by agar plate dilution method in presence of oxacillin (1:1); procedure, shortened: as §2
Staphylococcus aureus [25] = experiment: Antimicrobial activity against methicillin-resistant Staphylococcus aureus isolate 10a after 24 hrs by agar plate dilution method in presence of oxacillin (1:1); procedure, shortened: as §1
Staphylococcus aureus [26] = experiment: Antimicrobial activity against methicillin-resistant Staphylococcus aureus isolate 19a after 24 hrs by agar plate dilution method; procedure, shortened: as §3
Staphylococcus aureus [27] = experiment: Antimicrobial activity against methicillin-resistant Staphylococcus aureus isolate 23a after 24 hrs by agar plate dilution method in presence of oxacillin (1:1); procedure, shortened: as §1
Staphylococcus aureus [28] = experiment: Antimicrobial activity against methicillin-resistant Staphylococcus aureus isolate 11a after 24 hrs by agar plate dilution method in presence of oxacillin (1:1); procedure, shortened: as §1
Staphylococcus aureus [29] = experiment: Bactericidal activity against methicillin-resistant Staphylococcus aureus isolate 1a assessed as reduction in colony counts at 32 ug/ml after 12 hrs by pour plate method (reference value: 10.12 +/- 0.428 log10CFU/ml)
Staphylococcus aureus [30] = experiment: Antimicrobial activity against methicillin-resistant Staphylococcus aureus isolate 16a after 24 hrs by agar plate dilution method; procedure, shortened: as §3
Staphylococcus aureus [31] = experiment: Antimicrobial activity against methicillin-resistant Staphylococcus aureus isolate 30a after 24 hrs by agar plate dilution method; procedure, shortened: as §3
Staphylococcus aureus [32] = experiment: Antimicrobial activity against methicillin-resistant Staphylococcus aureus isolate 29a after 24 hrs by agar plate dilution method; procedure, shortened: as §3
Staphylococcus aureus [33] = experiment: Antimicrobial activity against methicillin-resistant Staphylococcus aureus isolate 22a after 24 hrs by agar plate dilution method in presence of oxacillin (1:1); procedure, shortened: as §1
Staphylococcus aureus [34] = experiment: Antimicrobial activity against methicillin-resistant Staphylococcus aureus isolate 9a after 24 hrs by agar plate dilution method; procedure, shortened: as §2

Cc1ncc([N+](=O)[O-])n1CCn1cc(COc2c(Cl)cccc2Cl)nn1
MIC (Staphylococcus aureus [1]): 1 µg/mL | MIC (Staphylococcus aureus [2]): 4 µg/mL | MIC (Staphylococcus aureus [3]): 4 µg/mL (≈ 10.1 µM) | MIC (Staphylococcus aureus [4]): 32 µg/mL (≈ 80.6 µM) | MIC (Staphylococcus aureus [5]): 1 µg/mL | Activity (Staphylococcus aureus [6]): 4.52 log10CFU/ml | Activity (Staphylococcus aureus [7]): 5.6 log10CFU/ml | MIC (Staphylococcus aureus [8]): 4 µg/mL | MIC (Staphylococcus aureus [9]): 4 µg/mL | MIC (Staphylococcus aureus [10]): 4 µg/mL (≈ 10.1 µM) | MIC (Staphylococcus aureus [11]): 1 µg/mL | MIC (Staphylococcus aureus [12]): 4 µg/mL (≈ 10.1 µM) | MIC (Staphylococcus aureus [13]): 4 µg/mL (≈ 10.1 µM) | MIC (Staphylococcus aureus [14]): > 128 µg/mL | Activity (Staphylococcus aureus [15]): 5.53 log10CFU/ml | Activity (Staphylococcus aureus [16]): 6.05 log10CFU/ml | MIC (Staphylococcus aureus [17]): 64 µg/mL (≈ 161 µM) | MIC (Staphylococcus aureus [18]): 2 µg/mL | Activity (Staphylococcus aureus [19]): 5.65 log10CFU/ml | MIC (Staphylococcus aureus [20]): 1 µg/mL | MIC (Staphylococcus aureus [21]): 4 µg/mL (≈ 10.1 µM) | MIC (Staphylococcus aureus [22]): > 128 µg/mL | MIC (Staphylococcus aureus [23]): 1 µg/mL | MIC (Staphylococcus aureus [24]): 1 µg/mL | MIC (Staphylococcus aureus [25]): 2 µg/mL | MIC (Staphylococcus aureus [26]): 32 µg/mL (≈ 80.6 µM) | MIC (Staphylococcus aureus [27]): 4 µg/mL | MIC (Staphylococcus aureus [28]): 1 µg/mL | Activity (Staphylococcus aureus [29]): 5.96 log10CFU/ml | MIC (Staphylococcus aureus [30]): 32 µg/mL (≈ 80.6 µM) | MIC (Staphylococcus aureus [31]): 64 µg/mL (≈ 161 µM) | MIC (Staphylococcus aureus [32]): 128 µg/mL (≈ 322 µM) | MIC (Staphylococcus aureus [33]): 4 µg/mL | MIC (Staphylococcus aureus [34]): 8 µg/mL (≈ 20.1 µM)
